Test results taken from PMC3744939 (ChemMedChem, 2012).
Where a name gives a salt, the structure may show the parent alone. Read-outs that look alike come from different tables or passages of the source.

Tests used:
HeLa cells [1] = assay: In vitro toxicity assay for HeLa mammalian cells; format: cell-based, human; conditions: read-out: HeLa EC50
Procedure, shortened: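 Alamar Blue assay on HeLa cells grown in DMEM with 10% FCS and 2 mM L-glutamine. Cells plated at 3 × 10^5 cells mL−1 and exposed to serially diluted test compound for 16 h before Alamar Blue addition. Fluorescence read at ex 544/em 590 nm; EC50 derived from the dose-response.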

[2] = tested on: bloodstream form T. b. brucei (strain 427); assay: In vitro toxicity assay for T. b. brucei; format: cell-based; conditions: for EC50: read-out: T. b. brucei EC50, strain 427, 48 h + 24 h Alamar Blue
[3] = biological target: T1, recombinant T. b. brucei CTPS (Trypanosoma brucei brucei, UniProt Q4GZ95); assay: CTPS enzyme assay; format: biochemical
T1 sequence (Q4GZ95 1-589): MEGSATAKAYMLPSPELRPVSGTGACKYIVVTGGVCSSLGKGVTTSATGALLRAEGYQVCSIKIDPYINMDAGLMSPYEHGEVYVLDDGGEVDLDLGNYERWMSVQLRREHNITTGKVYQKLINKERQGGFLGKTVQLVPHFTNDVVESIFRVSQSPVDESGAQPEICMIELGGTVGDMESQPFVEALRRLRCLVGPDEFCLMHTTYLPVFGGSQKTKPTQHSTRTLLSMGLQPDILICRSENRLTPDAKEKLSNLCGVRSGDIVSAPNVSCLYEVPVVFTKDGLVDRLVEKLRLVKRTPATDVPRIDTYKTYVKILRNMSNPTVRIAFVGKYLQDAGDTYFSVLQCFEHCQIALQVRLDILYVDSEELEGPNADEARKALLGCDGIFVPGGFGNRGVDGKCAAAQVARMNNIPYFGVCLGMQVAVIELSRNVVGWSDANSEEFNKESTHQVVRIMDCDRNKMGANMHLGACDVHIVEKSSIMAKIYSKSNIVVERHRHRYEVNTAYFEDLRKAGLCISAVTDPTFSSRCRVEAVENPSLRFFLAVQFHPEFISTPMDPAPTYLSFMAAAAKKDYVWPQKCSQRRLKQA
Procedure, shortened: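 Recombinant T. b. brucei CTPS measured by coupled spectrophotometric assay with pyruvate kinase/lactate dehydrogenase. Enzyme pre-incubated with varied test-compound concentrations at room temperature, then added to reaction mix; A341 decrease monitored; IC50.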

[4] = biological target: T1, recombinant T. b. brucei CTPS; conditions: 3-Br versus 3-Cl (Acivicin); cited from earlier work
HeLa cells [5] = conditions: 3-Br versus 3-Cl (Acivicin); cited from earlier work
[6] = tested on: bloodstream form T. b. brucei (strain 427); conditions: 3-Br versus 3-Cl (Acivicin); cited from earlier work
[7] = 16 hours incubation before Alamar Blue

Structure (SMILES) | IC50 [3] [µM] | EC50 (HeLa cells [1]; Homo sapiens, HeLa, 16 h) [µM] | S.I. selectivity index (EC50 HeLa/EC50 T. b. brucei) [2] | further results
N[C@H](C(=O)O)[C@@H]1CC(Cl)=NO1 [Acivicin, reference compound] |  | 16.3 | 36 | 
COC(=O)[C@@H](N)[C@@H]1CC(Br)=NO1 [1-COOMe] |  |  |  | EC50 (HeLa cells [1]; [7]): 12.5 ± 1.6 µM; EC50 [2]: 2.1 ± 0.5 µM
O=C(N[C@H](C(=O)O)[C@@H]1CC(Br)=NO1)OCc1ccccc1 [Compound 6, (S)-(benzyloxycarbonylamino)-2-((S)-3-bromo-4,5-dihydro-isoxazol-5-yl)acetic acid] | 1.74 ± 0.4 | 410 ± 39 |  | times weaker than Acivicin as a CTPS inhibitor ([3]; relative to Acivicin): 5; times weaker than Br-Acivicin as a CTPS inhibitor ([3]; relative to Br-Acivicin): 17
N[C@H](C(=O)O)[C@@H]1CC(Br)=NO1 [Compound 1, Br-Acivicin] |  |  |  | increase of the inhibitory potency against CTPS [4]: three fold; EC50 (HeLa cells [1]; [7]): 15.1 ± 1.2 µM; toxicity against mammalian cells (HeLa cells [5]): unaffected; times more potent than Acivicin as a CTPS inhibitor ([3]; relative to Acivicin): 3; increase in the in vitro anti-trypanosomal activity [6]: twelve-fold; EC50 [2]: 0.038 ± 0.013 µM; times more efficacious than Acivicin as an anti-trypanosomal agent ([2]; relative to Acivicin): 12
O=C(O)CC1CC(Br)=NO1 (centres unmarked) [Compound 4, 2-(3-bromo-4,5-dihydroisoxazol-5-yl)acetic acid] | > 500 | > 500 | >5 | inhibitory activity against CTPS, in words [3]: inactive
CN(C)C1=NO[C@H]([C@H](N)C(=O)O)C1 [Compound 3, (S)-2-amino-2-((S)-3-(dimethylamino)-4,5-dihydroisoxazol-5-yl)acetic acid] | > 500 | > 500 | >5 | inhibitory activity against CTPS, in words [3]: complete loss of the inhibitory potency
CC(C)(C)OC(=O)N[C@H](C(=O)O)[C@@H]1CC(Br)=NO1 [Compound 5] |  |  |  | EC50 (HeLa cells [1]; [7]): 4.6 ± 0.5 µM; CTPS inhibitory potency relative to Br-Acivicin ([3]; relative to Br-Acivicin): twice more potent; EC50 [2]: 3.4 ± 0.4 µM
COC(=O)[C@@H](N)[C@@H]1CC(Cl)=NO1 [Acivicin-COOMe] |  |  |  | EC50 (HeLa cells [1]; [7]): 41.9 ± 3.1 µM; EC50 [2]: 22.4 ± 1.3 µM
COC1=NO[C@H]([C@H](N)C(=O)O)C1 [Compound 2, (S)-2-amino-2-((S)-3-methoxy-4,5-dihydroisoxazol-5-yl)acetic acid] | > 500 | > 500 | >5 | 

More lines, main results first:

IC50 [3] [µM] | Structure (SMILES) | EC50 (HeLa cells [1]; Homo sapiens, HeLa, 16 h) [µM] | S.I. selectivity index (EC50 HeLa/EC50 T. b. brucei) [2] | further results
> 500 | N[C@H](C(=O)O)[C@H]1CC(Cl)=NN1Cc1ccccc1 (relative stereo) [Compound 7a, (S*)-2-amino-2-((R*)-1-benzyl-3-chloro-4,5-dihydro-1H-pyrazol-5-yl)acetic acid hydrochloride] | > 500 |  | 
0.1 ± 0.004 | CCN1N=C(Cl)C[C@@H]1[C@H](N)C(=O)O.Cl (relative stereo) [Compound 8a, (S*)-2-amino-2-((R*)-3-chloro-1-ethyl-4,5-dihydro-1H-pyrazol-5-yl)acetic acid hydrochloride] | > 500 | >5 | inhibitory activity against CTPS, in words [3]: sub-micromolar inhibition; times more potent than Acivicin as a CTPS inhibitor ([3]; relative to Acivicin): about three times more potent; increase of trypanocidal activity upon conversion into the methyl ester (times) ([2]; methyl ester versus free amino acid): about 9
> 500 | CCN1N=C(Cl)C[C@H]1[C@H](N)C(=O)O (relative stereo) [Compound 8b, (S*)-2-amino-2-((S*)-3-chloro-1-ethyl-4,5-dihydro-1H-pyrazol-5-yl)acetic acid hydrochloride] | > 500 |  | 
0.125 ± 0.002 | Cl.NCCN1N=C(Cl)CC1C(N)C(=O)O (centres unmarked) [9a,b, 2-amino-2-(1-(2-aminoethyl)-3-chloro-4,5-dihydro-1H-pyrazol-5-yl)acetic acid monohydrochloride] | > 500 |  | inhibitory activity against CTPS, in words [3]: sub-micromolar inhibition; times more potent than Acivicin as a CTPS inhibitor ([3]; relative to Acivicin): about three times more potent
> 500 | N[C@H](C(=O)O)[C@@H]1CC(Cl)=NN1Cc1ccccc1 (relative stereo) [Compound 7b, (S*)-2-amino-2-((S*)-1-benzyl-3-chloro-4,5-dihydro-1H-pyrazol-5-yl)acetic acid hydrochloride] | > 500 |  | 
